Like-named read-outs stand apart in the source and are kept apart here. No end group written: not given here.
Columns and labels:
recombinant human HSP72 [1] = target: T1, recombinant human HSP72 (Homo sapiens, UniProt P0DMV8); assay: BIAcore SPR kinetic analysis of peptide binding to immobilized HSP72; settings: pH 7.4, read-out: ka (on rate)
In short: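 Recombinant human HSP72 dialysed into 10 mM sodium acetate pH 5.0 and covalently coupled to a CM5 chip at about 10,000 RU. Peptides were dissolved in running buffer (HBS-P pH 7.4, 2.5 mM Mg acetate, 2.5 mM ATP) and injected at 25 to 200 μM. Sensorgrams were reference-channel subtracted without regeneration, then globally fitted to a 1:1 Langmuir model and judged by Chi2 and residuals.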

recombinant human HSP72 [2] = target: T1, recombinant human HSP72; assay: BIAcore SPR peptide binding to high-density immobilized HSP72; settings: for binding to HSP72 (sensorgram pattern): 1 mM peptide, high HSP72 immobilization density (20,000 RU), data not shown, see reference [15]
IgG = assay: BIAcore SPR peptide binding to irrelevant ligand; settings: irrelevant ligand IgG immobilized; data not shown, see reference [15]
[3] = tested on: MV RNP (parent Ed-MV and 4D variant); format: cell-based, measles virus; settings: recombinant virus with 4D-substituted motif; unpublished data
[4] = tested on: CDV transcription and genome replication; assay: CDV viral transcription and genome replication, HSP72 responsiveness; format: cell-based, canine distemper virus (Onderstepoort strain); settings: Onderstepoort CDV N protein (YSDKELL); unpublished observation
[5] = tested on: MV transcription and genomic replication; settings: ref [15], cited from earlier work
[6] = tested on: viral RNP transcriptional activity; settings: ATP-dependent association with CDV and MV RNP; ref [10]-[13]; cited from earlier work
MV RNP-HSP72 interaction = assay: Peptide competitive inhibition of MV RNP-HSP72 interaction; format: binding, human HSP72; measles virus RNP

T1 sequence (P0DMV8 whole entry): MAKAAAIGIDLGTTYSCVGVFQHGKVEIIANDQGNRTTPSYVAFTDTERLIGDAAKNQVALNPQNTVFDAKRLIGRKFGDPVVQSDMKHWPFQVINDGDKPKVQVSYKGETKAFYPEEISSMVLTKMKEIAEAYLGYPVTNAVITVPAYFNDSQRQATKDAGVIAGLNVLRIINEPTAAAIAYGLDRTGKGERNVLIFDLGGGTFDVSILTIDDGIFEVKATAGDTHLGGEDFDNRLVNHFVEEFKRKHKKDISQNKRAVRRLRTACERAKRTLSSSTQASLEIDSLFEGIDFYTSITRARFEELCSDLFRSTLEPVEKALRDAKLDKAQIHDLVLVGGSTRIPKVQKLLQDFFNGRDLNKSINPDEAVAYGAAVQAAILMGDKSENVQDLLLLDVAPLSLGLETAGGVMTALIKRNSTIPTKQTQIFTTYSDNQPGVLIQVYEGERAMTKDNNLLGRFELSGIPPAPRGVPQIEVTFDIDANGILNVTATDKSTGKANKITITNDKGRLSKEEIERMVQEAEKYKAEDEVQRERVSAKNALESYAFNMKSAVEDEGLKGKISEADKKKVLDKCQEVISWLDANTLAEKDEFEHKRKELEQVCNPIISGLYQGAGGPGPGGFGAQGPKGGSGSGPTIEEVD

DTDTPIVYNDRDPLD [Peptide N3P4D, DTDTPIVYNDRDPLD]
kon (recombinant human HSP72 [1]): 14 M⁻¹ s⁻¹

CC[C@H](C)[C@H](NC(=O)[C@@H]1CCCN1C(=O)[C@@H](NC(=O)[C@H](CC(=O)O)NC(=O)[C@@H](NC(=O)[C@@H](N)CC(=O)O)[C@@H](C)O)[C@@H](C)O)C(=O)N[C@H](C(=O)N[C@@H](Cc1ccc(O)cc1)C(=O)N[C@@H](CC(N)=O)C(=O)N[C@@H](CC(=O)O)C(=O)N[C@@H](CCCNC(=N)N)C(=O)N[C@@H](CC(N)=O)C(=O)N[C@@H](CC(C)C)C(=O)N[C@@H](CC(C)C)C(=O)N[C@@H](CC(=O)O)C(=O)O)C(C)C [N, DTDTPIVYNDRNLLD]
kon (recombinant human HSP72 [1]): 357 M⁻¹ s⁻¹
dissociation rate from HSP72, faster in 2.5 mM than in 0.1 mM ATP (recombinant human HSP72 [2]; 400 μM N peptide, 20,000 RU HSP72, HBS-P, 2.5 mM magnesium acetate): 3 times

DTDTPIVYNDRDLLD [Peptide N4D, DTDTPIVYNDRDLLD]
kon (recombinant human HSP72 [1]): 7 M⁻¹ s⁻¹

STSRHKKLMFKTEGP [p53]
binding to HSP72 (sensorgram pattern) (recombinant human HSP72 [2]): progressive rise in signal observed over time
signal over bulk shift on IgG (IgG): signal over bulk shift was not observed

HSP72: 72 kDa heat shock protein; major inducible member of the 70kDa family
functional HSP72 responsiveness of 4D virus variant [3]: loss of functional HSP72 responsiveness
HSP72 responsiveness in viral transcription and genome replication [4]: retains HSP72 responsiveness
stimulation of viral transcriptional activity (CAT reporter) ([5]; HSP72 added by transfection, wild type MV N): 2-3 fold
response to HSP72 supplementation (CAT reporter) ([5]; N protein with C-terminal 3P4D substitutions): lack a response
response to HSP72 supplementation (CAT reporter) ([5]; N protein with C-terminal 4D substitution): lack a response
effect of HSP72 association on RNP [6]: increased RNP transcriptional activity

YGSLPQKAQRPQDEN [MBP]
inhibition of RNP binding to HSP72 (MV RNP-HSP72 interaction; 400 μM peptide, MV RNP representing 1 nM N protein, maximal sensorgram response): 18%
level of inhibition of RNP-HSP72 binding, comparison (MV RNP-HSP72 interaction; 400 mM (so in the source) MBP peptide vs 5 μM N peptide): comparable to that using only 5 μM N peptide
binding to HSP72 (sensorgram pattern) (recombinant human HSP72 [2]): identical sensorgrams were obtained with 1 mM peptide solution and flow channels containing no ligand or flow channels containing either HSP72 or irrelevant protein (i.e., IgG) as ligand
